Compound activity from PubChem.
Shown are actives, neighbours in structure and some others; about 3.1% of the full set was active somewhere.
LEDGF integ inh = blocks HIV-1 LEDGF/p75-dependent DNA integration. TR-FRET IN-LEDGF/p75 DNA integration, Eu/Cy5. inhibition, % at 3.7 µM. 0.64% of 370,000 active;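 active = inhibition above the screen-wide mean plus 3 SD, cut at about 13% in these data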;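 note: signal is the Cy5 over europium emission ratio at 671 and 618 nm; 0% = plate median of compound wells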
UHRF1 MBD2 ctr = blocks human UHRF1 binding to methylated DNA | Q96T88 | UHRF1 binding to methylated oligo, TR-FRET | inhibition, % at 4.4 µM | 0.75% of 370,000 active | AID 687016; in the data active = inhibition above about 21%;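 note: UHRF1 SRA domain binding a hemimethylated CpG hairpin DNA probe; 0% = median of test compound wells and 100% = reference inhibitor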
ABHD5 PLIN5 PPI = ABHD5-PLIN5 protein interaction inhibition | Q00G26+Q8WTS1 | Split G. princeps luciferase complementation, luminescence, 4 h | inhibition, % at 4 µM | 0.78% of 360,000 active;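 active = inhibition above the mean inhibition across every tested compound plus 3 SD, cut at about 22% in these data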;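 note: 0% = DMSO only wells and the 100% control is not disclosed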
PRMT1 FP inh = inhibitors of human PRMT1. Q99873. recombinant PRMT1, activity-based probe fluorescence polarization. inhibition, % at 2.79 µM. 1.3% of 370,000 active;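 active = inhibition above about 21% made by adding two undisclosed values, limit read from the data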
RBBP9 inh = human RBBP9 hydrolase inhibition; O75884; recombinant RBBP9, FP-Rh probe fluorescence polarization; inhibition, % at 7.94 µM; 0.2% of 220,000 active; AID 1515;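 active = inhibition above the campaign mean of all tested compounds plus 3 SD, cut at about 14% in these data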;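 note: plate controls were DMSO wells with RBBP9 for no effect and wells lacking RBBP9 protein for full effect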
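Material: RBBP9 protein. Amount: RBBP9 at 2.5 µM in dispensed solution, before mixing. Schedule: 30 min then 45 min, 25 °C. Medium: Tris buffer pH 8.0, NaCl, Pluronic. Measured by: fluorescence polarization. Measure: percent inhibition from mP, scaled between DMSO and no-protein wells. Replication: one well per compound.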
MBD2 DNA inh = inhibitors of human MBD2 binding to methylated oligonucleotide | TR-FRET | inhibition, % at 4.4 µM | 0.31% of 370,000 active; in the data active = inhibition above about 13%
Target sequence (Q9UBB5 whole entry, looked up): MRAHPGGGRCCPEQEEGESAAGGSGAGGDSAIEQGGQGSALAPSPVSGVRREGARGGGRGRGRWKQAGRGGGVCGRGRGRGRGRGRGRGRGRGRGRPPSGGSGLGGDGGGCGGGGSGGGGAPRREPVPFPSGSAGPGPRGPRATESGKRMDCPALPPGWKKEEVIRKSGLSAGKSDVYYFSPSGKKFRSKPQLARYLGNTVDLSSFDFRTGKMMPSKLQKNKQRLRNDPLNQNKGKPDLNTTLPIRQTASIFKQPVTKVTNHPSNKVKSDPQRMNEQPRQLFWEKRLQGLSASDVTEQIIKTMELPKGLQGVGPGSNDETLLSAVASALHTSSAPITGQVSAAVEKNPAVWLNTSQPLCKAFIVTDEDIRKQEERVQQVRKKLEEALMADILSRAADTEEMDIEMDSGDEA
PRMT1 confirm = confirmation of human PRMT1 inhibitors. shares compounds with PRMT1 FP inh. recombinant His-PRMT1, activity-based probe fluorescence polarization. inhibition, % at 2.79 µM. 42% of 3,300 active;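 active = mean inhibition across replicates above the hit cutoff derived for the earlier primary screen, cut at about 22% in these data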
Starred values were filed as active, the others as inactive; x = no result given.

SMILES	LEDGF integ inh	UHRF1 MBD2 ctr	ABHD5 PLIN5 PPI	PRMT1 FP inh	RBBP9 inh	MBD2 DNA inh	PRMT1 confirm
C[C@@H](NC(=O)CN1C(=O)c2ccccc2S1(=O)=O)c1ccccc1	0	4	1	2	x	4	x
O=C(OC12CCCN(C1)/C(=C/c1ccccc1)C2)c1ccccc1 (stereo not drawn)	-5	0	x	0	x	0	x
O=C(O)CCC(=O)c1ccc2c(c1)OCCO2	4	0	1	0	-7	0	x
Nc1nc(-c2cc(O)ccc2[N+](=O)[O-])cc(-c2ccccc2)c1[N+](=O)[O-]	2	10	1	27*	x	-1	18
COc1ccc(C2Nc3ccccc3C(=O)N2Cc2ccc(C)o2)cc1COc1c(C)cccc1C (stereo not drawn)	-4	2	x	39*	x	7	3
CC(=O)Nc1ccc(SCCN2CC[C@@H](C)CCC2=O)cc1	-2	-4	-13	25*	x	-1	30*
N#C/C(=C\c1ccc(N2CCCCC2)o1)C(N)=O	3	-45	7	-27	-6	-20	x
CC(=O)Nc1ccc(-c2csc(NNC(=O)c3ccccc3)n2)cc1	4	-2	-18	26*	-6	-3	0
O=[N+]([O-])c1cc(-c2ccc(C(=S)N3CCOCC3)o2)ccc1Cl	2	-9	-35	44*	1	-5	18
CC(C)N(c1cc(=O)nc2ccccn12)C(C)C	-3	0	x	2	x	6	x
O=C(O)CC(Sc1n[nH]c(=S)s1)C(=O)O (stereo not drawn)	3	3	5	27*	3	-2	17
COc1ccc2c(c1)CN1CN(CC(C)C)S(=O)(=O)CC21 (stereo not drawn)	3	-5	x	-3	x	1	x
O=C(CSc1nccn(-c2cccc(F)c2)c1=O)Nc1ccc(Cl)cc1F	2	-6	-17	75*	x	0	69*
COC(=O)C(C)Sc1n[nH]c(=S)s1 (stereo not drawn)	2	-3	-14	35*	1	-6	3
COCCN1C(=O)N[C@H](c2cccc(C(F)(F)F)c2)C(C(=O)OC)=C1C	x	x	x	x	4	x	x
C(=N\N1CCOCC1)/c1cn(-c2ccccc2)nc1-c1ccccc1	-1	-3	-3	96*	1	0	-2
Cc1cc(/C=C2\SC(=O)N(CC(=O)Nc3ccccc3F)C2=O)c(C)n1C	-4	-2	2	2	-5	-2	x
CCOC(=O)c1cc(-c2ccc(F)cc2)n(CC(=O)NCc2cccnc2)c1C	3	-4	1	28*	-10	3	7
Cc1c(-c2n[nH]c(=S)n2-c2ccc(C(F)(F)F)cc2)nnn1-c1ccccc1	2	4	-5	30*	0	1	6
COC(=O)C1CN(Cc2cn(CCC3OCCO3)nn2)CCS(=O)(=O)N1Cc1ccc(Cl)cc1 (stereo not drawn)	-1	16	x	7	x	11	x
CC(C)CCn1nnnc1C(c1ccccc1)N1CCN(C)CC1 (stereo not drawn)	2	-1	-3	-4	-7	0	x
Cc1cc(NC(=O)CSc2sc3c(O)cc(=O)[nH]c3c2C#N)ccc1Br	2	4	4	30*	x	4	5
Cc1cccc2nc(CNC(=O)C3CCC(=O)N(Cc4ccccc4F)C3)cn12 (stereo not drawn)	-4	0	1	-1	x	1	x
CCOc1cc(/C=C2\SC(=S)N(C(C(=O)O)c3ccccc3)C2=O)ccc1O (stereo not drawn)	6	-8	2	25*	-67	-11	-3
Cn1c2ccccc2c2cc(/C=N/NC(=O)c3cc(O)cc(O)c3)ccc21	4	4	-12	2	x	7	x
